M5 ag: agonists of human muscarinic M5 receptor (CHRM5) | P08912 | CHO-K1 hM5 cells, Fluo-8 calcium fluorescence; 0% DMSO wells, 100% maximal acetylcholine response | activation, % at 3 µM | 360,000 compounds, 0.19% hits;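 active means activation above the run's mean over test compounds plus 3 SD, cut at about 23% in these data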;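 further: signal is peak over basal fluorescence ratio across the kinetic read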
M5 PAM: positive allosteric modulators of human muscarinic M5 receptor; activation, % at 3 µM; P08912; CHO-K1 hM5, Fluo-8 calcium, ACh EC20 PAM; 0% = ACh EC20, 100% = ACh EC100; AID 624038; 360,000 compounds, 0.3% hits;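 active means activation above the run cutoff, the mean activation of all test compounds plus 3 SD, cut at about 18% in these data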
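Assay system – human M5 receptor in CHO-K1 cells · Read-out – % activation, ACh-normalized · Technique – Fluo-8 calcium fluorescence · Dosing – single-point, 3 µM nominal · Incubation – Fluo-8 loading 80 min at 37 °C plus 30 min room temperature · Repeats – singlicate, one well per test compound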
CHRM4 antagonist: antagonists of human muscarinic M4 receptor (CHRM4); P08173; 360,000 compounds, 0.73% hits; inhibition, % at 3 µM; CHO-hM4 cells, ACh EC80, Fluo-8 calcium fluorescence;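 active means inhibition above its plate's cutoff, the mean inhibition of sample wells plus 3 SD, cut at about 27% in these data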;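 further: 0% = acetylcholine EC80 with DMSO and 100% = DMSO without agonist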
Target sequence (P08173 whole entry, looked up): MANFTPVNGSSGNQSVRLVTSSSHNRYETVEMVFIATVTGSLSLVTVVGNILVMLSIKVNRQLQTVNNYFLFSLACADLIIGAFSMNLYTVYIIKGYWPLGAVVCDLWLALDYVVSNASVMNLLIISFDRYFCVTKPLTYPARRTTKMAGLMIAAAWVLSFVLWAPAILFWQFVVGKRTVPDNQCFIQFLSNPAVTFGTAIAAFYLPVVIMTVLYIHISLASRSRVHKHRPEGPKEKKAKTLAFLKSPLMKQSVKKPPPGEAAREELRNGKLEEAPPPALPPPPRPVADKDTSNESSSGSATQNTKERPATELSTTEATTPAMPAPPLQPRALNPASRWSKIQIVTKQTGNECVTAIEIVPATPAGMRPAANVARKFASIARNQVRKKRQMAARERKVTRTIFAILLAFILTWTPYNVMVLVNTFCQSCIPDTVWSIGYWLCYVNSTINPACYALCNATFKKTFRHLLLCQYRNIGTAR
CHRM5 antagonist: blocks acetylcholine activation of human M5 receptor; P08912; CHO-hM5 cells, Fluo-8 calcium fluorescence, ACh EC80; inhibition, % at 3 µM; 360,000 compounds, 0.59% hits; AID 624040;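 active means inhibition above a per-plate cutoff, the mean of that plate's test compounds plus 3 SD, cut at about 27% in these data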;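 further: 0% = acetylcholine EC80 with DMSO and 100% = DMSO without agonist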
CHRM4 agonist: agonists of human muscarinic M4 receptor (CHRM4) | CHO-K1 hM4/Gqi5, Fluo-8 calcium fluorescence; vehicle 0%, full acetylcholine response 100% | P08173 | 360,000 compounds, 0.14% hits | AID 624127 | activation, % at 3 µM;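 active means activation above the run mean over all test wells plus 3 SD, cut at about 32% in these data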;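 further: peak over basal fluorescence ratio per well then scaled between controls; 0% = DMSO wells and 100% = acetylcholine at EC100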
M4 PAM: positive allosteric modulators of human muscarinic M4 receptor. P08173. CHO-K1 hM4/Gqi5, Fluo-8 calcium fluorescence, ACh EC20; 0% = ACh EC20, 100% = maximal ACh. activation, % at 3 µM. 360,000 compounds, 0.4% hits;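 active means activation above its plate's cutoff, the mean activation of sample wells plus 3 SD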
Active calls of the source: *. Sampled rows, rich in hits. Any-hit rate of the full collection: about 1.8%.

Fc1ccc(-n2nnc(-c3cccnc3)n2)cc1 was read as M5 ag 2, M5 PAM 3, CHRM4 antagonist -4, CHRM5 antagonist 8, CHRM4 agonist 1 and M4 PAM 11.
`O=C1C(=C2CCc3ccccc32)Cc2ccccc21` gave M5 ag -2, M5 PAM -2, CHRM4 antagonist 5, CHRM5 antagonist -1, CHRM4 agonist 0 and M4 PAM 0.
Screening O=c1cccc2n1Cc1cc3ccccc3nc1-2 returned M5 ag 4, M5 PAM 0, CHRM4 antagonist 2, CHRM5 antagonist 11, CHRM4 agonist 3 and M4 PAM 26*.
For O=C(c1ccccc1)C1N=NCC1c1ccc(Cl)cc1 (stereo not given) the results were M5 ag 27*, M5 PAM -20, CHRM4 antagonist -3, CHRM5 antagonist 33*, CHRM4 agonist 1 and M4 PAM 3.
Screening CCN1CCN(C(CNS(=O)(=O)c2ccc(Cl)cc2)c2ccccc2)CC1 (stereo not given) returned M5 ag -10, M5 PAM -16, CHRM4 antagonist 4, CHRM5 antagonist 28*, CHRM4 agonist 2 and M4 PAM -8.
CCOC(=O)c1cc(-c2csc(Nc3c(C)cc(C)cc3C)n2)on1 was read as M5 ag 6, M5 PAM 10, CHRM4 antagonist 2, CHRM5 antagonist -9, CHRM4 agonist 0 and M4 PAM -3.
`O=C(NCCN1CCN(Cc2ccccc2)CC1)Nc1cc(Cl)cc(Cl)c1` gave M5 ag 13, M5 PAM -28, CHRM4 antagonist 43*, CHRM5 antagonist 21, CHRM4 agonist 45* and M4 PAM -53.
Screening CC(=O)Nc1ccc(OCC(O)Cn2c3ccccc3c3ccccc32)cc1 (stereo not given) returned M5 ag 3, M5 PAM 0, CHRM4 antagonist 0, CHRM5 antagonist -2, CHRM4 agonist 11 and M4 PAM 16.
`CCc1c(O)nc(SCC(=O)Nc2ccc(Cl)cc2)n(-c2ccccc2)c1=O` gave M5 ag 3, M5 PAM 4, CHRM4 antagonist -6, CHRM5 antagonist -2, CHRM4 agonist 0 and M4 PAM 17*.
`O=C(CCl)N(c1ccc(Cl)cc1)c1c[nH]c2ccccc12` gave M5 ag 8, M5 PAM 5, CHRM4 antagonist 35*, CHRM5 antagonist 6, CHRM4 agonist 8 and M4 PAM 5.
`CCOc1ccc(/C=C2\CCCc3c2nc2ccccc2c3C(=O)O)cc1OC` gave M5 ag 249*, M5 PAM -24, CHRM4 antagonist 16, CHRM5 antagonist 17, CHRM4 agonist 78* and M4 PAM -18.
COC(=O)[C@H]1C[C@H](OC(=O)NC2CC2)[C@@]2(O)CN(S(=O)(=O)c3ccc(C)cc3)CC2[C@H]1C(=O)OC (stereo not given in full) was read as M5 ag 0, M5 PAM 0, CHRM4 antagonist -3, CHRM5 antagonist 10, CHRM4 agonist 0 and M4 PAM 6.
`CCOc1ccc(NC(=O)CN(C)C(=O)c2cc([N+](=O)[O-])ccc2N2CCOCC2)cc1OCC` gave M5 ag -4, M5 PAM 3, CHRM4 antagonist -10, CHRM5 antagonist -4, CHRM4 agonist 3 and M4 PAM 0.
For Cc1ccnc(Nc2nc(-c3ccccc3)cs2)c1 the results were M5 ag 10, M5 PAM 22*, CHRM4 antagonist -4, CHRM5 antagonist -17, CHRM4 agonist 0 and M4 PAM -11.
`O=C(NCC1CCCO1)NC1(C(F)(F)F)Oc2ccccc2O1` (stereo not given) gave M5 ag -12, M5 PAM 35*, CHRM4 antagonist 3, CHRM5 antagonist -2, CHRM4 agonist 0 and M4 PAM 4.
`COC(=O)CCC(=O)Nc1ccc(S(=O)(=O)N2CCCCCC2)cc1` gave M5 ag -1, M5 PAM 19*, CHRM4 antagonist -15, CHRM5 antagonist -7, CHRM4 agonist 1 and M4 PAM 21.
`Cn1nc(C(C)(C)C)c([N+](=O)[O-])c1C(=O)Nc1ccccc1` gave M5 ag 0, M5 PAM -15, CHRM4 antagonist -5, CHRM5 antagonist 15, CHRM4 agonist 3 and M4 PAM 4.
`CN(C)C(=S)Oc1ccccc1C1SCCS1` gave M5 ag -2, M5 PAM -5, CHRM4 antagonist -17, CHRM5 antagonist 0, CHRM4 agonist 1 and M4 PAM -1.
CCn1cc(CNC(=O)C2CCC(=O)N(Cc3ccccc3F)C2)cn1 (stereo not given) was read as M5 ag -4, M5 PAM -4, CHRM4 antagonist -18, CHRM5 antagonist 8, CHRM4 agonist 2 and M4 PAM 5.
C=CCSc1nsc(NC(=O)Nc2ccc(F)cc2)n1 was read as M5 ag 3, M5 PAM -21, CHRM4 antagonist 14, CHRM5 antagonist 33*, CHRM4 agonist 11 and M4 PAM -9.
Screening COc1cccc(NC(=O)Nc2ccc3nsnc3c2)c1 returned M5 ag 5, M5 PAM -16, CHRM4 antagonist 9, CHRM5 antagonist 54*, CHRM4 agonist 21 and M4 PAM -12.
Screening c1ccc(-c2nc3ccccc3[nH]2)cc1 returned M5 ag 1, M5 PAM 1, CHRM4 antagonist -4, CHRM5 antagonist -7, CHRM4 agonist 1 and M4 PAM -1.
Screening Fc1ccccc1COc1cccc(/C=N/n2cnnc2)c1 returned M5 ag -2, M5 PAM 4, CHRM4 antagonist 10, CHRM5 antagonist 0, CHRM4 agonist 0 and M4 PAM 0.
For COc1ccccc1CNC(=O)COC(=O)c1cnc(C)cn1 the results were M5 ag 1, M5 PAM -2, CHRM4 antagonist -8, CHRM5 antagonist -4, CHRM4 agonist 0 and M4 PAM 6.
Screening Nc1c(C(=O)NCc2ccc3c(c2)OCO3)c2nc3ccccc3nc2n1CCCN1CCOCC1 returned M5 ag 0, M5 PAM -2, CHRM4 antagonist 4, CHRM5 antagonist 13, CHRM4 agonist 9 and M4 PAM -1.

Source: PubChem
